Results taken from ChEMBL document CHEMBL5038573, “Total Synthesis of Laucysteinamide A, a Monomeric Congener of Somocystinamide A” (J Nat Prod, 2021).

Experiments:
[1] = (§1) Toxicity in brine shrimp assessed as induction of lethality incubated for 24 hrs by microscopic analysis; format: organism-based, Artemia salina; conditions: Artemia salina (brine shrimp)
NCI-H460 = assay: Cytotoxicity against human NCI-H460 cells assessed as cell growth inhibition incubated for 48 hrs by MTT assay; format: functional, cell-based
In short: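 NCI-H460 cells seeded at 6.66 × 10³ cells/mL in RPMI 1640 with FBS and grown 24 h (37 °C, 5% CO₂). Nine half-log dilutions (top 127–300 μM) added, final 1% v/v DMSO and PEG400, six replicates per concentration. After 48 h, MTT for 25 min, then dissolved in DMSO and read at 570 and 630 nm.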

Artemia salina = assay: as §1; format: organism-based
A549 = assay: Cytotoxicity against human A549 cells assessed as cell growth inhibition incubated for 48 hrs by MTT assay; format: functional, cell-based; conditions: A549, 48 h
[2] = Homo sapiens, NCI-H460, 48 h, read-out: IC50

Structure (SMILES) | IC50 at 24 h [1] [µM] | IC50 (NCI-H460; [2]) [µM] | IC50 (Artemia salina) | IC50 (A549) [µM] | IC50 (NCI-H460; nci-h460)
C=CC/C=C/N(C)C(=O)c1ccccc1 | > 100 | > 300 | – | – | –
C=CC/C=C/N(C)C(=O)CCCCCCCCCC/C=C/[C@@H]1CSC(C)=N1 | > 100 | 20 | – | – | –
C=CC/C=C/N(C)C(=O)CCC | > 100 | > 248 | – | – | –
CCC/C=C/N(C)C(=O)CCCCCCCCCC/C=C/[C@@H]1CSC(C)=N1 | – | 33 | Not Active | – | –
C=CC/C=C/N(C)C(=O)CCCCCCCC/C=C/[C@H](CSSC[C@@H](/C=C/CCCCCCCCC(=O)N(C)/C=C/CC=C)NC(C)=O)NC(C)=O | > 130 | – | – | 0.046 | Not Active
